{
  "source": "ChEMBL document CHEMBL2177013",
  "about": "“Synthesis and biological evaluation of tylophorine-derived dibenzoquinolines as orally active agents: exploration of the role of tylophorine e ring on biological activity” (J Med Chem, 2012)",
  "key": {"[1]": {"assay": "AUC (0 to infinity) in Sprague-Dawley rat at 3 mg/kg, po by HPLC-MS method", "format": "ADME, organism-based", "parameters": "dose 3 mg/kg, route oral, time infinity", "conditions": "plasma", "procedure,_shortened": "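Male rats (330−380 g, 9−10 weeks old), jugular vein cannulated 1 day before dosing, fasted; 3 mg/kg iv or oral in DMA/PEG400 (30/70, v/v), n = 3. Blood (150 μL) drawn at 0, 2, 5 (iv only), 15, 30 min and 1, 2, 4, 6, 8, 12, 24 h, kept on ice; plasma analysed by HPLC-MS; noncompartmental analysis.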"}, "[2]": {"assay": "Volume of distribution at steady state in Sprague-Dawley rat at 3 mg/kg, iv by HPLC-MS method", "format": "ADME, organism-based", "parameters": "dose 3 mg/kg, route intravenous", "conditions": "in vivo, read-out: Vdss", "procedure,_shortened": "(§1)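 Male rats (330−380 g, 9−10 weeks), jugular vein cannula implanted 1 day before, fasted. 3 mg/kg given iv or orally (n = 3) in DMA/PEG400 30/70 v/v. Blood (150 μL) drawn at 0, 2, 5 (iv only), 15, 30 min and 1, 2, 4, 6, 8, 12, 24 h; plasma analysed by HPLC-MS; noncompartmental analysis.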"}, "[3]": {"assay": "Clearance in Sprague-Dawley rat at 3 mg/kg, iv by HPLC-MS method", "format": "ADME, organism-based", "parameters": "dose 3 mg/kg, route intravenous", "conditions": "in vivo", "procedure,_shortened": "as §1"}, "Murine hepatitis virus [4]": {"test_system": "Murine hepatitis virus", "assay": "Antiviral activity against Murine hepatitis virus JHM infected in mouse DBT cells assessed as reduction in N-protein expression at 0.05 to 0.5 uM pre-treated 1 hr before virus infection and measured 24 hrs post infection by immunofluorescent assay", "format": "functional, organism-based", "procedure,_shortened": "(§2)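 DBT cells (2.8 × 10⁵/well) seeded the day before infection in DMEM with 2% FBS. Compound added 1 h before MHV-JHM at MOI 0.005 (virus grown in BNL CL.2 cells). Cytopathic effect viewed by phase contrast and N protein by immunofluorescence at 24 hpi.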"}, "Murine hepatitis virus [5]": {"test_system": "Murine hepatitis virus", "assay": "Antiviral activity against Murine hepatitis virus JHM infected in mouse DBT cells assessed as reduction in virus-induced cytopathic effect at 0.05 to 0.5 uM pre-treated 1 hr before virus infection and measured 24 hrs post infection by phase contrast microscopy", "format": "functional, organism-based", "procedure,_shortened": "as §2"}, "RAW264.7": {"test_system": "RAW264.7", "assay": "Antiinflammatory activity in mouse RAW264.7 cells assessed as inhibition of LPS-induced nitric oxide production incubated for 18 hrs by nitrate/nitrite assay", "format": "functional, cell-based", "conditions": "RAW264.7, 18 h", "procedure,_shortened": "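RAW264.7 seeded 65000 cells/well, cultured 24 h, then medium replaced with complete medium containing IFNγ (20 ng/mL)/LPS (5 μg/mL) plus compound at various concentrations for 18 h; nitric oxide measured by Nitrate/Nitrite kit. EC50 as mean of at least three experiments, each in duplicate.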"}, "Rattus norvegicus": {"test_system": "Rattus norvegicus", "assay": "Antiinflammatory activity against Sprague-Dawley rat assessed as reduction in carrageenan-induced hind paw edema at 3 mg/kg, ip", "format": "functional", "parameters": "scale not given: the % may be the effect or the level left", "conditions": "route intraperitoneal", "procedure,_shortened": "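Female Sprague−Dawley rats (193−214 g, 8−9 weeks, n = 5) dosed ip 1 h before subplantar injection of 100 μL 1% carrageenan in saline into the left hind paw. Vehicle group received DMSO (100 μL); indomethacin served as positive control. Inhibition of 30% or more counted as significant.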"}, "A549": {"test_system": "A549", "assay": "Antitumor activity against human A549 cells xenografted in Nu-Foxn1'nu mouse assessed as reduction in tumor volume at 10 mg/kg, po administered once daily on day 1 to 10, day 15 to 19 and day 22 to 26", "format": "functional", "parameters": "scale not given: the % may be the effect or the level left", "procedure,_shortened": "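Four-week-old male nude mice received 10 million A549 cells sc in the right flank. At ~60 mm³ tumours, mice were randomised (n = 8) and dosed by oral gavage in 25% DMA + 75% PEG400. Volume = a×b²/2. T/C (%) computed from day 1 and day 60 volumes versus vehicle.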"}},
  "note": "Calls of active or inactive are those of the source. No cut-off for these calls is given here.",
  "data": [
    {"smiles": "CCN1Cc2c(c3ccc(OC)cc3c3cc(OC)c(OC)cc23)C(O)C1", "note": "(stereo not drawn)", "values": [
      {"measurement": "AUC(0-inf)", "setting": "[1]", "result": 646, "unit": "ng·h/mL"},
      {"measurement": "Vd", "setting": "[2]", "result": 2.7, "unit": "L/kg"},
      {"measurement": "clearance", "setting": "[3]", "result": 51.8, "unit": "mL/min/kg"},
      {"measurement": "Activity", "setting": "Murine hepatitis virus [4]", "result": "Active"},
      {"measurement": "Activity", "setting": "Murine hepatitis virus [5]", "result": "Active"},
      {"measurement": "EC50", "setting": "RAW264.7", "result": 70, "unit": "nM"},
      {"measurement": "Activity", "setting": "Rattus norvegicus", "result": ">60", "unit": "%"},
      {"measurement": "Activity", "setting": "A549", "result": 61, "unit": "%"}
    ]}
  ]
}
